Sampled rows, rich in hits. Any-hit rate of the full collection: about 2.1%.
IMP-1 inhibitor – blocks Pseudomonas aeruginosa IMP-1 metallo-beta-lactamase; hit rate 0.45% among 290,000; purified IMP-1, nitrocefin hydrolysis, epi-absorbance fluorescence; inhibition, % at 5.6 µM;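 active means inhibition above the mean plus 3 SD of all compounds in the same screening run, cut at about 4.5% in these data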
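Assay system: purified IMP-1; Quantity: IMP-1 0.2 nM before substrate addition; Medium: HEPES buffer pH 7.1 with ZnSO4 and Brij 35; Incubation: 15 min enzyme–compound preincubation, then 25 min nitrocefin reaction, 25 °C; Signal: fluorescence quenching readout, ex 480/em 530 nm; Controls: DMSO with and without IMP-1; Repeats: singlicate testing.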
UBC9 SUMO inh – blocks human SUMOylation mediated by UBC9. P63279. HTRF SUMOylation assay, SAE1/SAE2 + UBC9, in vitro. hit rate 0.36% among 290,000. inhibition, % at 35 µM. AID 2006; in the data active means inhibition above about 50%, passing the limit was not always enough
Target sequence (P63279 whole entry, looked up): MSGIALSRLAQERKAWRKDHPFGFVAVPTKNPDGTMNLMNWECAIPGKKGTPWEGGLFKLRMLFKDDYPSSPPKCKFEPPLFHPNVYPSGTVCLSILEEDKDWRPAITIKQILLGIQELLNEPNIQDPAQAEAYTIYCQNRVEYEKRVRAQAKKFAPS
VIM-2 inh – blocks Pseudomonas aeruginosa VIM-2 metallo-beta-lactamase | purified VIM-2, nitrocefin hydrolysis, epi-absorbance fluorescence | inhibition, % at 5.6 µM | hit rate 0.89% among 290,000;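 active means inhibition above the mean of all tested compounds plus 3 SD, cutoff set per screening run, cut at about 7.5% in these data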;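 further: red hydrolysis product quenches plate fluorescence so inhibitors raise well fluorescence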
NS3 helicase inh – inhibitors of Hepatitis C virus NS3 helicase | NS3 helicase DNA unwinding, Cy5 molecular beacon fluorescence | inhibition, % at 10.9 µM | hit rate 0.56% among 290,000;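 active means inhibition above the mean of all tested compounds plus 3 SD, set per campaign, cut at about 35% in these data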
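Assay system – hepatitis C virus NS3 helicase domain fragment enzyme · Buffer or medium – MOPS pH 6.5, MgCl2, DTT, Tween20, BSA · Reagent – Cy5/quencher beacon DNA duplex and ATP to start · Compound – single 10.9 µM dose · Timing – 1 h at 25 °C · Technique – Cy5 beacon fluorescence read at start and 1 h · Measure – % inhibition of unwinding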
FID counter – counter-screen for HCV NS3 helicase inhibitors: DNA intercalator displacement. DNA fluorescent intercalator displacement, fluorescence. inhibition, % at 7.9 µM. hit rate 0.17% among 290,000. AID 1845; in the data active means inhibition above about 37%;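 further: higher means more ethidium bromide displaced from hairpin DNA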
Of the large screens only hits and unclear results are named; the others gave an inactive call.

CCc1nnc2c(NCCc3ccccc3)nc3ccccc3n12	VIM-2 inh 8.5
COc1ccc(CCC(=O)Nc2nc(-c3ccncc3)cs2)cc1	none
CCOc1cc(/C=C(\C#N)C(=O)Nc2cccc(C(=O)O)c2)ccc1OCc1ccc(Br)cc1	UBC9 SUMO inh 61.5
C=CCn1c(SCC(=O)N(C)C)nc2sc3c(c2c1=O)CCC3	VIM-2 inh 8.4
CCn1c(=N)c(C(=O)NCc2cccnc2)cc2c(=O)n3cccc(C)c3nc21	none (no result: IMP-1 inhibitor, VIM-2 inh, NS3 helicase inh, FID counter)
CC1CCCC(NCC(O)COC(c2ccc(F)cc2)c2ccc(F)cc2)C1C (stereo not given)	FID counter 46.5
CC(C)(C)NC(=O)C(c1ccc(O)cc1)N(C(=O)CCC(=O)Nc1nccs1)c1ccc(F)cc1 (stereo not given)	none
CC(C)n1c(Nc2ccccc2)nc2ccccc21	FID counter 91
COC(=O)c1c(C)oc(C)c1S(=O)(=O)NC(c1ccccc1)c1ccccc1	none
O=[N+]([O-])c1ccc(-n2cnc3ccccc32)c([N+](=O)[O-])c1	none
CN(C)CCNc1cc(-c2ccncc2)nc2ccccc12	FID counter 77.0
Cc1cc(-n2ccnc2)n2c(nc3ccccc32)c1C#N	VIM-2 inh 7.7
O=C(C1=C(O)C(=O)N(Cc2ccco2)C1c1cccc(O)c1)c1ccco1 (stereo not given)	none
CCOC(=O)C1CN(S(=O)(=O)c2ccc(C)cc2)c2ccccc2O1 (stereo not given)	none
CN(C)/C=N/c1nc2nccc(-c3ccc(F)cc3)n2n1	UBC9 SUMO inh 52.1
CC(C)(C)NC(=O)CN(C(=O)c1snc(C(=O)NC2CCCCC2)c1N)c1ccccc1F	none
CCN(CC)c1ccc(/C=N/NC(=O)CNC(=O)C2COc3ccccc3O2)c(O)c1 (stereo not given)	UBC9 SUMO inh 51
Cc1cnc(N)c2c(=O)oc3ccccc3c12	VIM-2 inh 8.4
COCCN1C(=O)Cc2c1nc(N)c1c(N)nc(N3CCN(c4ccc(F)cc4)CC3)c(C#N)c21	UBC9 SUMO inh 93
COc1ccc(N(C(=O)c2snc(C(N)=O)c2N)C(C(=O)NC2CCCCC2)c2ccc(C)o2)cc1 (stereo not given)	none
CC1=NN(c2ccc(Cl)c(C(=O)O)c2)C(=O)/C1=C\c1ccc(-c2ccc(C(=O)O)cc2)o1	IMP-1 inhibitor 7.7, UBC9 SUMO inh 81.7
O=C(O)c1cccc(NC(=O)c2ccc(COc3ccc(Cl)cc3)cc2)c1	none
Cc1cc(C)cc(NC(=O)[C@H](Cc2c[nH]c3ccccc23)NC(=O)[C@@H]2Cc3ccccc3CN2)c1	FID counter 39.6
COc1ccc(-c2cc(C(=O)Nc3ccc(Br)cc3)no2)cc1	IMP-1 inhibitor 20.2
Cc1cccc(NC(=O)Cc2coc3ccc4ccccc4c23)n1	none
COc1cccc(C(=O)N2CCN(Cc3ccc(OC)cc3OC)CC2)c1	none
O=C(c1ccc(S(=O)(=O)N2CCCCCC2)cc1)N1CCC(CN2C(=O)c3cccc4cccc(c34)C2=O)CC1	IMP-1 inhibitor 5.2
Cc1cccc(NC(=O)[C@H](Cc2c[nH]c3ccccc23)NC(=O)[C@@H]2Cc3ccccc3CN2)c1	none
Cc1ccc(CC2CC(=O)N(c3ccc(C)cc3)C2=O)cc1 (stereo not given)	none
O=C(O)CCC(=O)c1cccc2ccccc12	none
COc1ccc(/C=N/NC(=O)COc2cc(C)cc(C)c2)cc1COC(C)=O	none
O=C(CSc1nnc(NC(=O)c2cccc(Cl)c2)s1)NCC1CCCO1 (stereo not given)	VIM-2 inh 8.6
COc1cnc(-c2ccccn2)nc1Oc1c(C)cccc1C	none
Cc1ccc(-c2nnc3c4ccccc4c(C)nn23)cc1NC(=O)c1ccco1	none (no result: UBC9 SUMO inh)
COc1cccc(C2Nc3c(F)cc(Br)cc3C3C=CCC32)c1OC (stereo not given)	none
CCOC(OCC)c1cn(Cc2ccc3c(c2)C(=O)c2ccccc2C3=O)nn1	VIM-2 inh 9.9
CC1CCN(CCCNC(=O)c2ccc3c(Cl)c4c(nc3c2)CCCC4)CC1	VIM-2 inh 11.2
COC(=O)c1cc(S(=O)(=O)N(Cc2ccccc2)C(C)(C)C)c[nH]1	none
c1ccc(C2=Nc3cccnc3C(c3ccccc3)=NN2)cc1	none
COc1ccc2[nH]c(C)c(C(=O)CN3CCN(C/C=C/c4ccccc4)CC3)c2c1	FID counter 39
c1ccc(-c2nn3c(-c4ccco4)nnc3s2)nc1	VIM-2 inh 9.7
COc1ccc(-c2csc(-n3ncc(-c4ccccn4)c3N)n2)cc1	none
